# Activity calls are given as the source filed them. No cut-off for these calls is given here.
# Target: T1, Tyrosine-protein phosphatase non-receptor type 11 (Homo sapiens) (UniProt Q06124)
# T1 sequence (whole entry): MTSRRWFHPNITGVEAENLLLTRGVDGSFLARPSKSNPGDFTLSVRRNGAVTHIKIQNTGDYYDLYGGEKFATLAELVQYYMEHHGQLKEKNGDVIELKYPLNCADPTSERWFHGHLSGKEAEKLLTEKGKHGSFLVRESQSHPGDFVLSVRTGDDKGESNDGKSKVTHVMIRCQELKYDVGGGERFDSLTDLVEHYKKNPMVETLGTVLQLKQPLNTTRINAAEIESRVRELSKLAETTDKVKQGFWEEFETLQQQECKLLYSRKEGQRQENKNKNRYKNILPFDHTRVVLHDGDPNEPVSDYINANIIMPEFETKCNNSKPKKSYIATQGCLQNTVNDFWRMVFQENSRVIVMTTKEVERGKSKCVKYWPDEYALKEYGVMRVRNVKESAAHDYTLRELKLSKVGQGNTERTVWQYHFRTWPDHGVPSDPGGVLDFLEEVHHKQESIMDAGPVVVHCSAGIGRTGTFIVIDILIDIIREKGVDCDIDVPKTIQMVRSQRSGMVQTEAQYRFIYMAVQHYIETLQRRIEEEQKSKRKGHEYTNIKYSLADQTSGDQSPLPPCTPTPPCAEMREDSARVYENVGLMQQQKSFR
# Assay: Inhibition of wild type recombinant human SHP2 at 50 uM using H-Glu-Phe-pTyr-Ala-Glu-Val-Gly-Arg-Ser-Pro-Pro-Asp-Pro-Ala-Lys as substrate preincubated for 30 mins followed by substrate addition and measured after 30 mins by Malachite Green-reagent based assay
# In short: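 Full-length SHP2 or SHP1 (0.1 µg) preincubated with compound 30 min at room temperature in 25 mM Tris-HCl pH 7.4, 50 mM NaCl, 5 mM DTT, 2.5 mM EDTA. Phospho-peptide substrate added to 50 µM final; 30 min at 30 °C. Released phosphate read by Malachite Green at OD620. IC50 from six concentrations; three experiments.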
row,SMILES,inhibition
1,CCOc1cc(O)c(C(=O)/C=C/c2ccc(Cl)cc2Cl)cc1CN1CCNCC1C (centres undefined),Active
2,CCOc1cc(O)c(C(=O)/C=C/c2ccc(Cl)cc2Cl)cc1CN1C[C@@H](O)C[C@@H]1C(C)=O,Active
3,CCOc1cc(O)c(C(=O)/C=C/c2ccc(Cl)cc2Cl)cc1CN1CCCCC1,Active
4,C=CCOc1cc(O)c(C(=O)/C=C/c2ccc(Cl)cc2Cl)cc1CN1CCCCC1,Active
5,CCOc1cc(O)c(C(=O)/C=C/c2ccc(Cl)cc2Cl)cc1CN(CC)CC,Active
6,C=CCOc1cc(O)c(C(=O)/C=C/c2ccc(Cl)cc2Cl)cc1CN1CCC(O)CC1,Active
7,CCOc1cc(O)c(C(=O)/C=C/c2ccc(Cl)cc2Cl)cc1CN1CCC(O)CC1,Active
8,CCOc1cc(O)c(C(=O)/C=C/c2ccc(OC)cc2)cc1CN1CCCCC1,Active
9,CCOc1cc(O)c(C(=O)/C=C/c2ccc(Cl)cc2)cc1CN1CCCC1,Active

# Source: ChEMBL document CHEMBL4422612, “Small Molecule Inhibitor that Stabilizes the Autoinhibited Conformation of the Oncogenic Tyrosine Phosphatase SHP2” (J Med Chem, 2019)
